Activity calls are given as the source filed them. The rule behind the calls is not given here.
Assays:
Format in all cases: functional
[1] = system: Radical scavenging activity; test: Antioxidant activity assessed as DPPH radical scavenging activity after 20 min
Method in brief: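 Percent antiradical activity = (1 − sample/blank absorbance)×100; IC25 from logarithmic regression over 5–6 concentrations; highest concentration tested 400 µM.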

[2] = Antioxidant activity assessed as inhibition of superoxide production by xanthine/xanthine oxidase method
Method in brief: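 Superoxide generated from 500 µM xanthine with 3.75 mU/mL xanthine oxidase in 0.1 M phosphate buffer pH 7.5, detected as reduction of 500 µM NBT to monoformazan at 560 nm, 25°C, as rate of absorbance change. IC25 from rate versus log concentration, 5–7 concentrations, top concentration 50 µM.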

[3] = Antioxidant activity in BALB/c mouse BM cells assessed as inhibition of ROS production; details: Bone marrow cell
Method in brief: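 Whole bone marrow cells flushed from tibias and femurs with phenol red-free HBSS pH 7.4, strained through 70 µm, 1 × 10^6 cells/mL. L-012 (40 µM final) and horseradish peroxidase (8 µg/ml final) added; cells mixed with compound from DMSO stock (1% DMSO final). Luminescence read 60 min every 2 min at 37°C; area under curve gives total signal; IC25 from % inhibition versus log concentration, 5–7 concentrations.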

Row | Structure (SMILES) | IC25 [1] [µM] | IC25 [2] [µM] | Activity [1] | IC25 [3] [µM] | Activity [2]
1 | C[C@@H]1O[C@@H](OC[C@H]2O[C@@H](Oc3c(-c4ccc(O)c(O)c4)oc4cc(O)cc(O)c4c3=O)[C@H](O)[C@@H](O)[C@@H]2O)[C@H](O)[C@H](O)[C@H]1O | 12.2 | 4.5 | – | – | –
2 | COc1cc(-c2cc(=O)c3ccccc3o2)ccc1O | – | – | inactive | 14.5 | inactive
3 | O=C1C[C@@H](c2ccc(O)cc2)Oc2cc(O)cc(O)c21 [NARINGENIN] | – | – | inactive | 551 | inactive
4 | O=c1c(O)c(-c2cc(O)c(O)c(O)c2)oc2cc(O)cc(O)c12 [MYRICETIN] | 41.8 | 6.8 | – | 5.2 | –
5 | COc1ccccc1-c1oc2ccccc2c(=O)c1O | – | – | inactive | 49 | –
6 | C[C@@H]1O[C@@H](O[C@H]2[C@H](Oc3cc(O)c4c(=O)cc(-c5ccc(O)cc5)oc4c3)O[C@H](CO)[C@@H](O)[C@@H]2O)[C@H](O)[C@H](O)[C@H]1O [RHOIFOLIN] | – | 7.2 | – | 201 | –
7 | O=c1c(O)c(-c2ccc(O)c(O)c2)oc2cc(O)cc(O)c12 [QUERCETIN] | 8.1 | 3 | – | 3.5 | –
8 | COc1ccc(-c2oc3ccc(C)cc3c(=O)c2O)cc1OC | 89 | – | – | – | –
9 | O=c1c(O)c(-c2ccc(O)cc2)oc2cc(O)cc(O)c12 [KAEMPFEROL] | 22.6 | – | – | 4 | inactive
10 | O=c1c(O)c(-c2ccc(O)c(O)c2)oc2ccccc12 | 0.7 | 0.68 | – | 1.75 | –
11 | O=c1cc(-c2ccc(O)c(O)c2)oc2cc(O)cc(O)c12 [LUTEOLIN] | 12.1 | 6.9 | – | 13.7 | –
12 | O=c1c(O)c(-c2ccc(O)cc2)oc2ccc(O)cc12 | 4.5 | – | – | – | –
13 | O=c1cc(-c2cccc(O)c2O)oc2ccccc12 | 0.5 | – | – | – | –
14 | O=c1c(O)c(-c2ccccc2)oc2cc(O)cc(O)c12 [GALANGIN] | 86.4 | – | – | 4.3 | inactive
15 | COc1ccc2c(=O)cc(-c3ccccc3)oc2c1O | – | – | inactive | 3.1 | inactive
16 | COc1cc(O)c2c(=O)cc(-c3ccccc3)oc2c1 [TECHTOCHRYSIN] | – | – | inactive | 160 | inactive
17 | O=c1cc(-c2ccccc2O)oc2cc(O)cc(O)c12 | – | – | inactive | 5.7 | inactive
18 | Oc1cc(O)c2c(c1)O[C@H](c1ccc(O)c(O)c1)[C@@H](O)C2 [CIANIDANOL] | 33.3 | 45.8 | – | 168 | –
19 | COc1ccc(C2CC(=O)c3c(O)cc(O[C@@H]4O[C@H](CO[C@@H]5O[C@@H](C)[C@H](O)[C@@H](O)[C@H]5O)[C@@H](O)[C@H](O)[C@H]4O)cc3O2)cc1O (stereo not given in full) | – | – | inactive | – | inactive
20 | COc1c(-c2ccccc2)oc2cc(O)ccc2c1=O | – | – | inactive | 1050 | inactive

Row | Structure (SMILES) | IC25 [1] [µM] | IC25 [2] [µM] | Activity [1] | IC25 [3] [µM] | Activity [2]
21 | O=C1CC(c2ccc(O)cc2)Oc2ccccc21 (stereo not given) [4'-HYDROXY-FLAVANONE] | – | – | inactive | 3300 | inactive
22 | Oc1ccc(/C=C/c2cc(O)cc(O)c2)cc1 [RESVERATROL] | 349 | – | – | 70 | inactive
23 | CN1CCc2cccc3c2[C@H]1Cc1ccc(O)c(O)c1-3 [APOMORPHINE] | – | 16.2 | – | – | –
24 | COc1ccc([C@@H]2CC(=O)c3c(O)cc(O)cc3O2)cc1O [HESPERETIN] | 83 | – | – | 647 | inactive
25 | O=C1CC(c2ccccc2O)Oc2ccccc21 (stereo not given) [2'-HYDROXY-FLAVANONE] | – | – | inactive | 5620 | inactive
26 | O=c1cc(-c2cccc(O)c2)oc2c(O)c(O)ccc12 | 2.7 | 2.4 | – | 0.8 | –
27 | O=c1cc(-c2ccccc2O)oc2c(O)c(O)ccc12 | 2.1 | 1.2 | – | 0.52 | –
28 | O=c1cc(-c2ccccc2)oc2cc(O)cc(O)c12 [CHRYSIN] | – | – | inactive | 4480 | inactive
29 | O=c1cc(-c2ccccc2)oc2cc(O)c(O)c(O)c12 [BAICALEIN] | 1.5 | 2.6 | – | 10.4 | –
30 | O=c1cc(-c2ccc(O)c(O)c2)oc2cccc(O)c12 | 1.5 | – | – | – | –
31 | O=c1c(O)c(-c2ccc(O)c(O)c2)oc2cc(O)ccc12 [FISETIN] | 7.9 | 2.7 | – | 31 | –
32 | COc1ccc(-c2cc(=O)c3c(O)cc(O[C@@H]4O[C@H](CO[C@@H]5O[C@@H](C)[C@H](O)[C@@H](O)[C@H]5O)[C@@H](O)[C@H](O)[C@H]4O)cc3o2)cc1O | – | – | inactive | – | inactive
33 | COc1cc([C@@H]2Oc3cc([C@@H]4Oc5cc(O)cc(O)c5C(=O)[C@H]4O)ccc3O[C@H]2CO)ccc1O | 61.4 | 7.7 | – | 140 | –
34 | COc1ccc(-c2cc(=O)c3c(O)cc(O)cc3o2)cc1 [ACACETIN] | – | 16.3 | inactive | 1180 | –
35 | O=C(CCc1ccc(O)cc1)c1c(O)cc(O)cc1O [PHLORETIN] | – | – | inactive | 300 | inactive
36 | COc1cccc2oc(-c3ccc(O)cc3)cc(=O)c12 | – | – | inactive | 1270 | inactive
37 | O=c1cc(-c2ccc(O)cc2)oc2cc(O)cc(O)c12 [APIGENIN] | – | – | inactive | 113 | inactive
38 | O=c1c(O)c(-c2ccc(O)cc2)oc2cc(O)ccc12 [RESOKAEMPFEROL] | 4.1 | 48 | – | 23 | –
39 | COc1c(-c2ccc(O)c(O)c2)oc2cc(O)cc(O)c2c1=O [3-O-METHYLQUERCETIN] | 5.9 | 3.6 | – | 58 | –
40 | COc1ccc(-c2coc3cc(O)cc(O)c3c2=O)cc1 [BIOCHANIN] | – | – | inactive | 33 | inactive

— ChEMBL document CHEMBL1146339, “Improved quantitative structure-activity relationship models to predict antioxidant activity of flavonoids in chemical, enzymatic, and cellular systems” (Bioorg Med Chem, 2007)
